In ChEMBL document CHEMBL1126182, “Antibacterials. synthesis and structure-activity studies of 3-aryl-2-oxooxazolidines. 4. Multiply-substituted aryl derivatives” (1992) one finds MIC data, which are given here for 48 compounds.

Molecules are shown by their SMILES. Converted amounts (≈) assume the structure as drawn.

One test deals with Enterococcus faecalis. Put plainly: Antibacterial activity against Enterococcus faecalis STCO-19. It counts as functional. Put shortly:
(§1)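 MIC by microtiter broth dilution. For racemic samples, the measured MIC was divided by two, since only one oxazolidinone enantiomer is antibacterial.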

The next test concerns Staphylococcus aureus. Put plainly: Antibacterial activity against Staphylococcus aureus SFCO-1a cell line. The format is functional. Put shortly: as §1

As for `CC(=O)NCC1CN(c2cccc(I)c2)C(=O)O1` (stereo unspecified), the results for the MIC against Enterococcus faecalis and in the test on Staphylococcus aureus were 128 µg/mL (≈ 355 µM) and 64 µg/mL (≈ 178 µM), respectively.
The corresponding values for `CC(=O)NCC1CN(c2ccc(C(C)=O)c(O)c2)C(=O)O1` (stereo unspecified) are 2 µg/mL (≈ 6.84 µM) and 2 µg/mL (≈ 6.84 µM).
As to `CC(=O)NC[C@H]1CN(c2ccc3c(c2)CCC3)C(=O)O1`, the MIC against Enterococcus faecalis turned out to be 4 µg/mL (≈ 14.6 µM); against Staphylococcus aureus, 2 µg/mL (≈ 7.29 µM).
The corresponding values for `CSc1ccc(N2CC(CNC(C)=O)OC2=O)cc1[N+](=O)[O-]` (stereo unspecified) are 8 µg/mL (≈ 24.6 µM) and 8 µg/mL (≈ 24.6 µM).
The corresponding values for `CC(=O)NCC1CN(c2cccc([N+](=O)[O-])c2)C(=O)O1` (stereo unspecified) are 4 µg/mL (≈ 14.3 µM) and 4 µg/mL (≈ 14.3 µM).
On the same counts, the results for `CC(=O)NCC1CN(c2cccc(Cl)c2)C(=O)O1` (stereo unspecified) are 128 µg/mL (≈ 476 µM) and 64 µg/mL (≈ 238 µM).
Consider `C#Cc1ccc(N2C[C@H](CNC(C)=O)OC2=O)c(F)c1`, for which the MIC with Enterococcus faecalis and against Staphylococcus aureus was 128 µg/mL (≈ 463 µM) each time.
Turning to `CSc1cc(N2CC(CNC(C)=O)OC2=O)ccc1C(C)=O` (stereo unspecified), the MIC with Enterococcus faecalis and with Staphylococcus aureus was > 128 µg/mL throughout.
For `CC(=O)NC[C@H]1CN(c2ccc(C(C)=O)cc2F)C(=O)O1`, the MIC in the test with Enterococcus faecalis and with Staphylococcus aureus was 32 µg/mL (≈ 109 µM) in each case.
Take `COc1cc(OC)cc(N2CC(CNC(C)=O)OC2=O)c1` (stereo unspecified): the MIC against Enterococcus faecalis and in the test with Staphylococcus aureus was > 128 µg/mL each time.
As to `CC(=O)NCC1CN(c2ccccc2)C(=O)O1` (stereo unspecified), the MIC in the test on Enterococcus faecalis and in the test with Staphylococcus aureus was 128 µg/mL (≈ 546 µM) throughout.
With `CC(=O)NCC1CN(c2c(F)cc(C(C)=O)cc2F)C(=O)O1` (stereo unspecified), the MIC against Enterococcus faecalis and against Staphylococcus aureus was > 128 µg/mL throughout.
Take `CC(=O)NC[C@H]1CN(c2ccc(C(C)=O)c(C)c2)C(=O)O1`: the MIC against Enterococcus faecalis and in the test with Staphylococcus aureus was 1 µg/mL (≈ 3.44 µM) throughout.
In the case of `CC(=O)NCC1CN(c2cccc(F)c2)C(=O)O1` (stereo unspecified), the MIC in the test on Enterococcus faecalis and in the test with Staphylococcus aureus was 32 µg/mL (≈ 127 µM) throughout.
Regarding `CCCc1cc(N2CC(CNC(C)=O)OC2=O)ccc1C(C)=O` (stereo unspecified), the MIC in the test with Enterococcus faecalis and in the test on Staphylococcus aureus was > 128 µg/mL each time.
As for `CC(=O)NCC1CN(c2ccc(C(C)=O)c(F)c2)C(=O)O1` (stereo unspecified), the results for the MIC with Enterococcus faecalis and against Staphylococcus aureus were 2 µg/mL (≈ 6.8 µM) and 1 µg/mL (≈ 3.4 µM), respectively.
Turning to `CC(=O)NCC1CN(c2ccc(C(C)=O)c(Cl)c2)C(=O)O1` (stereo unspecified), the MIC in the test with Enterococcus faecalis and with Staphylococcus aureus was 2 µg/mL (≈ 6.44 µM) throughout.
As for `CC(=O)NCC1CN(c2ccc(C(C)=O)c(N)c2)C(=O)O1` (stereo unspecified), the MIC in the test with Enterococcus faecalis and with Staphylococcus aureus was 4 µg/mL (≈ 13.7 µM) each time.
With `CC(=O)NCC1CN(c2cccc(C)c2)C(=O)O1` (stereo unspecified), the MIC against Enterococcus faecalis and in the test with Staphylococcus aureus was 32 µg/mL (≈ 129 µM) in each case.
Consider `CC(=O)NC[C@H]1CN(c2ccc3ccccc3c2)C(=O)O1`, for which the MIC against Enterococcus faecalis was found to be 8 µg/mL (≈ 28.1 µM); in the test on Staphylococcus aureus it was 4 µg/mL (≈ 14.1 µM).
On to `COc1cc(N2CC(CNC(C)=O)OC2=O)ccc1C(C)=O` (stereo unspecified), for which the MIC with Enterococcus faecalis and against Staphylococcus aureus was > 128 µg/mL in each case.
On to `CC(=O)NCC1CN(c2cccc(N)c2)C(=O)O1` (stereo unspecified), for which the MIC in the test with Enterococcus faecalis and in the test with Staphylococcus aureus was > 128 µg/mL throughout.
In the case of `CC(=O)NC[C@H]1CN(c2ccc3[nH]ccc3c2)C(=O)O1`, the MIC in the test on Enterococcus faecalis and against Staphylococcus aureus was > 128 µg/mL in each case.
Take `CSc1cccc(N2CC(CNC(C)=O)OC2=O)c1` (stereo unspecified): the MIC against Enterococcus faecalis and in the test on Staphylococcus aureus was 16 µg/mL (≈ 57.1 µM) in each case.
On to `CCCc1ccc(N2C[C@H](CNC(C)=O)OC2=O)cc1`, for which the MIC in the test with Enterococcus faecalis came to 4 µg/mL (≈ 14.5 µM); with Staphylococcus aureus it was 2 µg/mL (≈ 7.24 µM).
On the same counts, the results for `CC(=O)NCC1CN(c2cccc(Br)c2)C(=O)O1` (stereo unspecified) are 64 µg/mL (≈ 204 µM) and 16 µg/mL (≈ 51.1 µM).
On the same counts, the results for `CC(=O)NCC1CN(c2cccc([S+](C)[O-])c2)C(=O)O1` (stereo unspecified) are > 128 µg/mL and > 128 µg/mL.
The corresponding values for `CC(=O)NCC1CN(c2ccc([S+](C)[O-])c([N+](=O)[O-])c2)C(=O)O1` (stereo unspecified) are 8 µg/mL (≈ 23.4 µM) and 8 µg/mL (≈ 23.4 µM).
For `CCCc1cccc(N2CC(CNC(C)=O)OC2=O)c1` (stereo unspecified), the MIC in the test on Enterococcus faecalis amounted to 128 µg/mL (≈ 463 µM); in the test with Staphylococcus aureus, 64 µg/mL (≈ 232 µM).
On the same counts, the results for `CCc1cc(N2CC(CNC(C)=O)OC2=O)ccc1C(C)=O` (stereo unspecified) are 8 µg/mL (≈ 26.3 µM) and 16 µg/mL (≈ 52.6 µM).
For `CC(=O)NC[C@H]1CN(c2ccc([N+](=O)[O-])cc2[N+](=O)[O-])C(=O)O1`, the MIC against Enterococcus faecalis and against Staphylococcus aureus was > 128 µg/mL each time.
With `CC(=O)NC[C@H]1CN(c2ccc(C)c(C)c2)C(=O)O1`, the MIC against Enterococcus faecalis came out at 16 µg/mL (≈ 61 µM); against Staphylococcus aureus, 8 µg/mL (≈ 30.5 µM).
Regarding `CC(=O)NCC1CN(c2cc(C)cc(C)c2)C(=O)O1` (stereo unspecified), the MIC in the test with Enterococcus faecalis and with Staphylococcus aureus was > 128 µg/mL throughout.
Consider `CC(=O)NCC1CN(c2ccc([S+](C)[O-])c(C)c2)C(=O)O1` (stereo unspecified), for which the MIC in the test on Enterococcus faecalis and against Staphylococcus aureus was 8 µg/mL (≈ 25.8 µM) throughout.
Turning to `COc1cc([N+](=O)[O-])ccc1N1C[C@H](CNC(C)=O)OC1=O`, the MIC in the test with Enterococcus faecalis and with Staphylococcus aureus was > 128 µg/mL in each case.
For `CC(=O)NCC1CN(c2ccc(C(C)=O)c(I)c2)C(=O)O1` (stereo unspecified), the MIC in the test on Enterococcus faecalis and in the test with Staphylococcus aureus was 32 µg/mL (≈ 79.6 µM) throughout.
Consider `CC(=O)NCC1CN(c2cccc(S(C)(=O)=O)c2)C(=O)O1` (stereo unspecified), for which the MIC in the test on Enterococcus faecalis and in the test with Staphylococcus aureus was > 128 µg/mL throughout.
As for `COc1cccc(N2CC(CNC(C)=O)OC2=O)c1` (stereo unspecified), the MIC with Enterococcus faecalis and against Staphylococcus aureus was 64 µg/mL (≈ 242 µM) in each case.
Take `CC(=O)NCC1CN(c2ccc(C(C)=O)c([S+](C)[O-])c2)C(=O)O1` (stereo unspecified): the MIC in the test on Enterococcus faecalis and against Staphylococcus aureus was > 128 µg/mL each time.
Turning to `COc1ccc([N+](=O)[O-])cc1N1C[C@H](CNC(C)=O)OC1=O`, the MIC against Enterococcus faecalis and in the test on Staphylococcus aureus was > 128 µg/mL in each case.
On to `CC(=O)NCC1CN(c2ccc([S+](C)[O-])cc2)C(=O)O1` (stereo unspecified), for which the MIC in the test on Enterococcus faecalis and with Staphylococcus aureus was 4 µg/mL (≈ 13.5 µM) in each case.
Take `CSc1ccc(N2CC(CNC(C)=O)OC2=O)cc1` (stereo unspecified): the MIC against Enterococcus faecalis and in the test on Staphylococcus aureus was 4 µg/mL (≈ 14.3 µM) throughout.
`CC(=O)NCC1CN(c2ccc(C(C)=O)c(S(C)(=O)=O)c2)C(=O)O1` (stereo unspecified): the MIC in the test with Enterococcus faecalis and against Staphylococcus aureus was > 128 µg/mL each time.
Take `CC(=O)NCC1CN(c2ccc(C(C)=O)c(Br)c2)C(=O)O1` (stereo unspecified): the figures for the MIC with Enterococcus faecalis and against Staphylococcus aureus were 8 µg/mL (≈ 22.5 µM) and 4 µg/mL (≈ 11.3 µM), respectively.
On the same counts, the results for `CCc1cccc(N2CC(CNC(C)=O)OC2=O)c1` (stereo unspecified) are 16 µg/mL (≈ 61 µM) and 16 µg/mL (≈ 61 µM).
On the same counts, the results for `CC(=O)NCC1CN(c2cccc(O)c2)C(=O)O1` (stereo unspecified) are > 128 µg/mL and > 128 µg/mL.
`CC(=O)NC[C@H]1CN(c2ccc(C(C)=O)cc2)C(=O)O1` [DUP-721]: the MIC stood at 1 µg/mL (≈ 3.62 µM) in the test on Enterococcus faecalis and 0.5 µg/mL (≈ 1.81 µM) in the test with Staphylococcus aureus.
Take `CC(=O)NC[C@H]1CN(c2ccc3c(c2)CCC3=O)C(=O)O1` [PNU-82965]: the MIC with Enterococcus faecalis and in the test with Staphylococcus aureus was 2 µg/mL (≈ 6.94 µM) each time.
